Laboratory results taken from article PMC2774150 (Apmis, 2008).
Entries after “also recorded” stand apart in the source; their conditions may differ. Where two headings read alike, the source gives them in different places.

Legend:
[1] = tested on: H4 acetylation in A2780 ovarian cancer model; assay: Experiment 1: H4 acetylation in vivo, A2780 xenograft; design: species or system NMRI nude mice; conditions: 100 mg/kg single i.v., 1 h
Method in brief: (§1)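 Female NMRI nude mice, 6–8 weeks old, received about 10^7 cells with matrigel s.c. into the flank under Hypnorm/Dormicum. They were given 100 mg/kg test compound i.v. or vehicle (L-arginine 200 mg/kg in isotonic sterile saline) and killed after 1 h. Formalin-fixed, paraffin-embedded tumors were immunostained for acetylated H4 (mouse monoclonal T25, acetyl-Lys8/Lys12, 1:13,000; TEG pH 9 retrieval; EnVision+/DAB) and scored 0–3.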

[2] = tested on: acetylated H4 in A2780 ovarian cancer cells; assay: H4 acetylation by immunohistochemistry in paraffin-embedded A2780 cell blocks; type: cell-based, human; conditions: 1 μM for 1 h
[3] = tested on: H4 acetylation in A2780 biopsies and tumors; assay: Experiment 3: time dependence of H4 acetylation in A2780 biopsies and tumors; type: in vivo, NMRI nude mice; conditions: for H4 acetylation, 1 h biopsy / H4 acetylation, 2 h biopsy / H4 acetylation, 3 h biopsy / H4 acetylation, 3 h tumor / H4 acetylation, 6 h biopsy / H4 acetylation, 6 h tumor: individual mice
Method in brief: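 Sixteen NMRI nude mice with small (300–400 mg) or large (1500–1800 mg) A2780 s.c. tumors received 100 mg/kg test compound i.v. at time zero. A pretreatment biopsy (large tumors only) and one post-dose 18G needle biopsy (1–6 h) were taken under isoflurane. Whole tumors were excised at 3, 6 or 24 h. Paraffin sections were stained with T25 anti-acetyl-H4 (1:13,000) and scored 0–3.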

[4] = tested on: H4 acetylation in A548 lung cancer model; assay: Experiment 1: H4 acetylation in vivo, A549 xenograft; design: species or system NMRI nude mice; conditions: 100 mg/kg single i.v., 1 h
Method in brief: as §1

[5] = Experiment 4: belinostat in plasma, tumor and spleen by LC-MS/MS; type: in vivo, NMRI nude mice
Method in brief: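 A2780 xenograft mice received 200 mg/kg i.v. once; lithium-heparin plasma, tumor and spleen were collected at 15 min–3 h. Plasma was protein-precipitated with a 13C-labelled internal standard, dried and redissolved in 10% HCOOH/ACN. Tissues were homogenized in water/ACN/methanol containing internal standard (1 μg/ml). Analysis used LC-MS/MS on UPLC C18 (0.05% HCOOH/ACN, 5 min gradient, 0.5 ml/min), reporting ng/ml plasma and ng/g tissue.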

[6] = tested on: H4 acetylation in peripheral blood from A2780 xenografts; conditions: 3 h after treatment, 40 mg/kg i.p.; cited from earlier work
[7] = tested on: p21 expression in A2780 xenograft; assay: Experiment 3: p21 expression in A2780 biopsies and tumors; type: in vivo, NMRI nude mice
Method in brief: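 In A2780 xenografts (small 300–400 mg or large 1500–1800 mg), mice received 100 mg/kg test compound i.v. Pretreatment (large tumors) and post-dose needle biopsies were taken between 1 and 6 h; whole tumors were taken at 3, 6 or 24 h. Paraffin sections were immunostained for p21 (monoclonal EA10, 1:80; TEG pH 9 retrieval; EnVision+/DAB) and nuclear versus cytoplasmic staining was recorded.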

[8] = tested on: H4 acetylation in histones extracted from A2780 cells; conditions: cited from earlier work
[9] = tested on: H4 acetylation in PC-3 prostate cancer model; assay: Experiment 1: H4 acetylation in vivo, PC-3 xenograft; design: species or system NMRI nude mice; conditions: 100 mg/kg single i.v., 1 h
Method in brief: as §1

[10] = tested on: H4 acetylation in spleen; assay: Experiment 4: H4 acetylation score in spleen; type: in vivo, NMRI nude mice; conditions: 200 mg/kg i.v.
Method in brief: (§2)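 Groups of 3–4 NMRI nude mice with s.c. A2780 xenografts (500–1000 mg) received a single 200 mg/kg test compound dose i.v. or vehicle (L-arginine 400 mg/kg in isotonic sterile saline). Mice were killed at 15 min, 30 min, 1, 2 or 3 h. Tumor and spleen were halved, and one part was immunostained with T25 anti-acetyl-H4. Scores were 0–3 per mouse, averaged per time point.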

[11] = tested on: H4 acetylation in peripheral canine blood; conditions: 10 min after i.v. infusion given over 45 min, total dose 50 mg/kg; cited from earlier work
[12] = tested on: H4 acetylation in MCF-7 model; assay: Experiment 1: H4 acetylation in vivo, MCF-7 xenograft; design: species or system NMRI nude mice; conditions: 100 mg/kg single i.v., 1 h
Method in brief: as §1

[13] = tested on: acetylated H4 in A2780 xenograft; assay: Experiment 2: H4 acetylation in A2780 biopsies and representative tumors; type: in vivo, NMRI nude mice; conditions: 100 mg/kg i.v., 1 h, A2780, Fig. 4A
Method in brief: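 Mice bearing HCT-116, A2780, PC-3 or MCF-7 tumors (500–1000 mg) received 100 mg/kg test compound i.v. or vehicle and were killed after 1 h. Biopsies were taken with an 18G needle, aspirating while rotating. Biopsies and the remaining tumor were formalin-fixed, paraffin-embedded and stained with anti-acetyl-H4 T25 (1:13,000). Staining was scored negative, weak, moderate or strong (0–3).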

[14] = tested on: H4 acetylation in A2780 xenograft tumor; assay: Experiment 4: H4 acetylation score in A2780 tumor; type: in vivo, NMRI nude mice
Method in brief: as §2

[15] = tested on: H4 acetylation in HCT-116 colon cancer model; assay: Experiment 1: H4 acetylation in vivo, HCT-116 xenograft; design: species or system NMRI nude mice; conditions: 100 mg/kg single i.v., 1 h
Method in brief: as §1

[16] = tested on: histone acetylation in peripheral blood lymphocytes; conditions: clinical study; cited from earlier work
[17] = cited from earlier work
[18] = 100 mg/kg i.v., large tumors (1500–1800 mg)
[19] = 100 mg/kg i.v., small tumors (300–400 mg)
[20] = individual mice, listed as Belinostat
[21] = 200 mg/kg i.v., individual mice
[22] = 200 mg/kg i.v., individual mice, listed as Belinostat
[23] = single treatment 200 mg/kg i.v.

O=C(/C=C/c1cccc(S(=O)(=O)Nc2ccccc2)c1)NO [belinostat]
H4 acetylation signal [1]: strongest signal
H4 acetylation [2]: strong (strong (score=3))
H4 acetylation after 6 and 24 h ([3]; 100 mg/kg i.v.): weak or no
H4 acetylation, general findings at 3 h ([3]; 100 mg/kg i.v.): weak or moderate
H4 acetylation in biopsy, same mouse (Fig. 4B) ([3]; 100 mg/kg i.v., 1 h after treatment): strong (strong (score=3))
removed tumors with strong H4 acetylation ([3]; 100 mg/kg i.v., 3 h after treatment): 1/10
acetylation period ([3]; 100 mg/kg i.v., Experiment 3, not extended at 200 mg/kg): 1 to 2 h
H4 acetylation in tumor, same mouse (Fig. 4B) ([3]; 100 mg/kg i.v., after 3 h): weak (weak (score=1))
H4 acetylation, 1 h biopsy [3, 18]: Strong
H4 acetylation, 2 h biopsy [3, 18]: Strong
H4 acetylation, 3 h biopsy [3, 18]: Strong
H4 acetylation, 3 h tumor [3, 18]: Moderate and Weak
H4 acetylation, 6 h biopsy [3, 18]: Weak
H4 acetylation, 6 h tumor [3, 18]: Weak
H4 acetylation, all biopsies collected 2 h after treatment ([3]; 100 mg/kg i.v., n=4): strong (strong (score=3))
H4 acetylation, all biopsies collected 1 h after treatment ([3]; 100 mg/kg i.v., n=5): strong (strong (score=3))
H4 acetylation, 1 h biopsy [3, 19]: Strong
H4 acetylation, 2 h biopsy [3, 19]: Strong
H4 acetylation, 3 h biopsy [3, 19]: Moderate; also recorded: Strong
H4 acetylation, 3 h tumor [3, 19]: Weak and Moderate and Strong
H4 acetylation, 6 h biopsy [3, 19]: Weak
H4 acetylation, 6 h tumor [3, 19]: Weak
time at which H4 acetylation reached base line level ([3]; after treatment, A2780 xenograft): 3 h
H4 acetylation [4]: caused H4 acetylation
distribution to tumor and spleen tissue ([5]; 200 mg/kg i.v. single dose): similar
belinostat plasma concentration at maximal acetylation ([5]; 200 mg/kg i.v., 1 h after treatment, Fig. 8): above 10^3 ng/ml
H4 acetylation in peripheral blood from A2780 xenografts [6]: returned to base line levels
biopsies with moderate cytoplasmic p21 expression ([7]; 100 mg/kg i.v., 2 h, one of four biopsies): 25%
tumors with strong cytoplasmic p21 expression ([7]; 100 mg/kg i.v., 3 h, 10 tumors): 10%
tumors with weak cytoplasmic p21 expression ([7]; 100 mg/kg i.v., 3 h, 10 tumors): 50%
cytoplasmic p21 expression, all biopsies removed after 6 h ([7]; 100 mg/kg i.v., 6 h): moderate-to-strong
tumors with strong cytoplasmic p21 expression ([7]; 100 mg/kg i.v., 6 h, four tumors): 25%
cytoplasmic p21 expression after 24 h ([7]; 100 mg/kg i.v., 24 h): disappeared
time of p21 induction in the cytoplasm ([7]; after belinostat treatment): about 3 h
H4 acetylation in histones extracted from A2780 cells ([8]; 30 min after treatment with 1 μM): increased
H4 acetylation in histones extracted from A2780 cells ([8]; 3 h after treatment, 1 μM): returned to base line levels
H4 acetylation [9]: Weak
H4 acetylation (score), spleen, 2 h ([10]; individual mice): Moderate (2)
H4 acetylation (score), spleen, 15 min [10, 20]: Moderate (2); also recorded: Weak (1)
H4 acetylation (score), spleen, 30 min [10, 20]: Strong (3); also recorded: Moderate (2)
H4 acetylation (score), spleen, 1 h [10, 20]: Strong (3); also recorded: Moderate (2)
H4 acetylation (score), spleen, 3 h [10, 20]: Weak (1); also recorded: No (0)
H4 acetylation score, spleen, mean, 15 min ([10]; score 0-3): 1.5
H4 acetylation score, spleen, mean, 30 min ([10]; score 0-3): 2.5
H4 acetylation score, spleen, mean, 1 h ([10]; score 0-3): 2.75
H4 acetylation score, spleen, mean, 2 h ([10]; score 0-3): 2
H4 acetylation score, spleen, mean, 3 h ([10]; score 0-3): 0.67
H4 acetylation in peripheral canine blood [11]: increased
H4 acetylation [12]: Weak
H4 acetylation in both biopsies and tumors [13]: strong (III) or moderate (IV)
H4 acetylation (score), tumor, 15 min [14, 21]: weak-to-moderate
H4 acetylation (score), tumor, 1 h [14, 21]: strong (strong (score=3))
H4 acetylation (score), tumor, 3 h [14, 21]: weak and moderate
H4 acetylation (score), tumor, 15 min [14, 22]: Moderate (2); also recorded: No (0); also recorded: Weak (1)
H4 acetylation (score), tumor, 30 min [14, 22]: Moderate (2); also recorded: Strong (3); also recorded: Weak (1)
H4 acetylation (score), tumor, 1 h [14, 22]: Strong (3)
H4 acetylation (score), tumor, 2 h [14, 22]: Moderate (2); also recorded: Strong (3)
H4 acetylation (score), tumor, 3 h [14, 22]: Moderate (2); also recorded: Weak (1)
H4 acetylation score, tumor, mean, 15 min ([14]; 200 mg/kg i.v., score 0-3): 1.25
H4 acetylation score, tumor, mean, 30 min ([14]; 200 mg/kg i.v., score 0-3): 2
H4 acetylation score, tumor, mean, 1 h ([14]; 200 mg/kg i.v., score 0-3): 3
H4 acetylation score, tumor, mean, 2 h ([14]; 200 mg/kg i.v., score 0-3): 2.33
H4 acetylation score, tumor, mean, 3 h ([14]; 200 mg/kg i.v., score 0-3): 1.67
time at which increased acetylated H4 was detected in tumor tissue [14, 23]: 15 min
time of maximal H4 acetylation level [14, 23]: 1 h
H4 acetylation [15]: caused H4 acetylation

O=C(CCCCCCC(=O)Nc1ccccc1)NO [vorinostat, suberoylanilide hydroxamic acid]
half-life of acetylated histones at higher doses [16]: increased
pharmacokinetics (linearity) ([17]; dose proportional increases in Cmax and AUC): linear

Nc1ccccc1NC(=O)c1ccc(CNC(=O)OCc2cccnc2)cc1 [MS-275]
pharmacokinetics (linearity) [17]: linear, dose-independent
